Data: paper PMC7316630 (Nature immunology, 2020)
Counter-ions that a name gives are not always drawn. Values belong to the molecule of their own block, whether it stands above or below them. Peptide text beside a SMILES is read from it. * marks the point of attachment. Cbz = O=C(OCc1ccccc1)*; CH2F = FC*

Experiments:
[1] = target: T1, human GSDMD (Homo sapiens, UniProt P57764); format: biochemical; conditions: for Inhibition of GSDMD and caspase-11-mediated liposome leakage (in words): GSDMD 0.3 μM plus caspase-11 0.15 μM, LDC7559 at up to 50 μM
T1 sequence (P57764 1-484): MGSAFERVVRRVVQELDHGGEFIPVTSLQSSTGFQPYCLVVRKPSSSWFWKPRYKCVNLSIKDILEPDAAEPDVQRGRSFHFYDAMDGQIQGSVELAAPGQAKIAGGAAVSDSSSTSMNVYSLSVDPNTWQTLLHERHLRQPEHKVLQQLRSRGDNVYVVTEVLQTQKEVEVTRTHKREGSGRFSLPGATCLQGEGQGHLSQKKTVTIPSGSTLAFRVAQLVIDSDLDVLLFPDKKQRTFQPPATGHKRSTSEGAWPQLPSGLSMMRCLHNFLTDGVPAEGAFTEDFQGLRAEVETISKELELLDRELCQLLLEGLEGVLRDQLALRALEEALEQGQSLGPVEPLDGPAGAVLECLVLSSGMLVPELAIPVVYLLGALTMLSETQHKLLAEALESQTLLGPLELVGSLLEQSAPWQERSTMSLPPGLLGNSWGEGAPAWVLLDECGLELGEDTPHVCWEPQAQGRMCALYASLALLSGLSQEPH

[2] = system: LPS-primed iBMDMs; assay: Immunoblot of caspase-1, GSDMD, pro-IL-1β cleavage and IL-1β release; format: cell-based, mouse; conditions: 1 hr before nigericin; lysates 1 hr later
How it was run: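 Mouse iBMDMs were pretreated for 1 hr with test compound, Bay 11-7082, necrosulfonamide or z-VAD-fmk, then given nigericin. Whole cell lysates and culture supernatants were harvested 1 hr after nigericin and immunoblotted with the indicated antibodies. Data come from three independent experiments.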

[3] = system: Mouse iBMDMs; assay: AIM2 inflammasome cell death, poly; format: cell-based; conditions: 5–40 μM, 1 hr pretreatment, 4 hrs
[4] = system: HT-29 cells; assay: Necroptosis induced by TNF, SMAC mimetic and z-VAD-fmk, CellTiter-Glo; format: cell-based; conditions: disulfiram 10 and 50 μM, NSA 2 μM, Nec 10 μM; 1 hr pretreatment; 24 hrs
How it was run: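 HT-29 cells were pretreated for 1 hr. Necroptosis was then induced with TNF (20 ng/ml), SMAC mimetic (100 nM) and z-VAD-fmk (20 μM). Viability was read 24 hrs later as ATP by CellTiter-Glo luminescence.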

[5] = system: LPS-primed THP-1 cells; assay: Immunoblot of caspase-1, GSDMD, pro-IL-1β cleavage and IL-1β release; format: cell-based, human; conditions: 30 μM, 1 hr before nigericin
[6] = system: LPS-primed THP-1 cells; assay: ASC speck formation, immunofluorescence; format: cell-based, human; conditions: 30 μM, 1 hr before nigericin; 20 min after nigericin
How it was run: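 THP-1 cells were differentiated with 50 nM PMA for 36 hrs, primed with LPS (1 μg/ml) for 4 hrs, and pretreated with test compound, vehicle or z-VAD-fmk, then given nigericin (20 μM). Cells on coverslips were fixed in 4% paraformaldehyde for 15 min, permeabilized in 0.1% Triton X-100 for 5 min and blocked in 5% BSA for 1 hr. ASC was then immunostained.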

[7] = system: iBMDM; assay: LPS transfection-induced IL-1β secretion, ELISA; format: cell-based, mouse; conditions: 2.5 h; potency comparable to z-VAD-fmk
[8] = target: T2, pre-cleaved mouse GSDMA3 (Mus musculus, UniProt Q5Y4Y6); assay: Liposome leakage by pre-cleaved GSDMA3; format: biochemical; conditions: pre-cleaved mouse GSDMA3 0.3 μM
T2 sequence (Q5Y4Y6 with tags, fused parts or gaps limits assumed): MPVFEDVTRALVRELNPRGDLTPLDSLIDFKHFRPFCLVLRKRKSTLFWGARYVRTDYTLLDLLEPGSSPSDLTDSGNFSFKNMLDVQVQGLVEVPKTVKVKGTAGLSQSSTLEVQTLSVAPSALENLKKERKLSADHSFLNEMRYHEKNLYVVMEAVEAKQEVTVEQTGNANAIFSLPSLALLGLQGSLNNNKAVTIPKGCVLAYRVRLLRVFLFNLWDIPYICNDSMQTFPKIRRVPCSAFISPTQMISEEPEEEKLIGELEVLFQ

[9] = system: LPS-primed THP-1; assay: LPS + nigericin cell death with or without Cu; format: cell-based, human; conditions: with versus without Cu(II)
[10] = system: THP-1; assay: Nigericin-induced IL-1β secretion, ELISA; format: cell-based, human; conditions: potency comparable to z-VAD-fmk
[11] = system: C57BL/6J mice; assay: LPS-induced sepsis, survival; format: in vivo, mouse; conditions: LPS 25 mg/kg; 50 mg/kg i.p. 4 hrs before and daily after LPS
[12] = system: LPS-primed THP-1 cells; assay: GSDMD membrane staining and pyroptotic bubbles, confocal microscopy; format: cell-based, human; conditions: 30 μM; 30 min after nigericin
How it was run: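 PMA-differentiated THP-1 cells were primed with LPS (1 μg/ml, 4 hrs), pretreated for 1 hr and given nigericin. They were fixed (4% PFA), permeabilized (0.1% Triton X-100), blocked (5% BSA) and stained with an in-house mouse monoclonal anti-GSDMD antibody. Confocal images were scored for cells with membrane GSDMD staining and pyroptotic bubbles across 40 high-power fields per sample, in 5 independent experiments. Two-tailed Student's t-test was used.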

Inhibition of GSDMD and caspase-11-mediated liposome leakage (in words) [1]: moderately inhibited
Proteolytic processing of caspase-1, GSDMD and pro-IL-1β [2]: inhibited
SMILES: Cc1ccc(S(=O)(=O)/C=C/C#N)cc1 [Bay 11–7082]

Inhibition of GSDMD and caspase-11-mediated liposome leakage (in words) [1]: moderately inhibited
Proteolytic processing of caspase-1, GSDMD and pro-IL-1β [2]: inhibited
SMILES: COc1nccnc1NS(=O)(=O)c1ccc(NC(=O)/C=C/c2ccc([N+](=O)[O-])s2)cc1 [NSA, necrosulfonamide]
Effect on necroptosis (cell viability) [4]: blocked

Inhibition of GSDMD and caspase-11-mediated liposome leakage (in words) [1]: hardly any activity
SMILES: CN(C)C/C=C/C(=O)Nc1cc2c(Nc3ccc(F)c(Cl)c3)ncnc2cc1O[C@H]1CCOC1 [afatinib]

Inhibition of GSDMD and caspase-11-mediated liposome leakage (in words) [1]: hardly any activity
SMILES: C=CC(=O)N1CCC[C@@H](n2nc(-c3ccc(Oc4ccccc4)cc3)c3c(N)ncnc32)C1 [ibrutinib]

Further lines, the molecule ahead of its results:

SMILES: CCN(CC)C(=S)SSC(=S)N(CC)CC [C-23, tetraethylthiuram disulfide]
Incubation time at which inhibition of liposome leakage was seen ([1]; preincubation with GSDMD 2–90 min, 0–5.6 μM): ≤ 2 min
Effect on AIM2 inflammasome-triggered cell death [3]: impaired cell death in a dose-dependent manner
Effect on necroptosis (cell viability) [4]: no effect
IL-1β in culture supernatant ([5]; immunoblot): no IL-1β was detected
ASC speck formation [6]: only modestly inhibited
LPS transfection-induced IL-1β secretion [7]: inhibited
Inhibition of pore formation of pre-cleaved GSDMA3 [8]: did not inhibit
Decrease of IC50 for inhibiting pyroptosis with Cu(II) [9]: 24 fold
Nigericin-induced IL-1β secretion [10]: inhibited
Survival of Casp1–/– mice [11]: protected

SMILES: COC(=O)/C=C/C(=O)OC [DMF, dimethyl fumarate]
Inhibition of GSDMD and caspase-11-mediated liposome leakage (in words) [1]: hardly any activity

SMILES: COc1ccccc1-c1cc2n(n1)Cc1ccc(NC(C)=O)cc1OC2 [LDC7559]
Inhibition of GSDMD and caspase-11-mediated liposome leakage (in words) [1]: no activity

SMILES: CN1C(=O)C(Cc2c[nH]c3ccccc23)NC1=S (centres unmarked) [necrostatin-1]
Effect on necroptosis (cell viability) [4]: blocked

SMILES: COC(=O)C[C@H](NC(=O)[C@H](C)NC(=O)[C@@H](NC(=O)OCc1ccccc1)C(C)C)C(=O)CF [z-VAD-fmk] (Cbz-Val-Ala-Asp(OMe)-CH2F)
Proteolytic processing of caspase-1, GSDMD and pro-IL-1β ([5]; lysates 1 hr later): inhibited the processing of all 3 proteins
GSDMD membrane staining and appearance of pyroptotic bubbles [12]: completely blocked
ASC speck formation [6]: not inhibited
